Measured values from PMC5614578 (Biochemistry and Biophysics Reports, 2017).
Entries after “also recorded” stand apart in the source; their conditions may differ. Read-outs that look alike come from different tables or passages of the source.

Experiments:
[1] = molecular target: T1, System xC^- cystine/glutamate antiporter (SXC) (Rattus norvegicus, UniProt A0A8I6AB70); test: LPS-induced glutamate release from primary microglia; format: cell-based; settings: for Inhibition of LPS-induced glutamate release (result in words): LPS-treated rat primary microglia
T1 sequence (A0A8I6AB70 1-502): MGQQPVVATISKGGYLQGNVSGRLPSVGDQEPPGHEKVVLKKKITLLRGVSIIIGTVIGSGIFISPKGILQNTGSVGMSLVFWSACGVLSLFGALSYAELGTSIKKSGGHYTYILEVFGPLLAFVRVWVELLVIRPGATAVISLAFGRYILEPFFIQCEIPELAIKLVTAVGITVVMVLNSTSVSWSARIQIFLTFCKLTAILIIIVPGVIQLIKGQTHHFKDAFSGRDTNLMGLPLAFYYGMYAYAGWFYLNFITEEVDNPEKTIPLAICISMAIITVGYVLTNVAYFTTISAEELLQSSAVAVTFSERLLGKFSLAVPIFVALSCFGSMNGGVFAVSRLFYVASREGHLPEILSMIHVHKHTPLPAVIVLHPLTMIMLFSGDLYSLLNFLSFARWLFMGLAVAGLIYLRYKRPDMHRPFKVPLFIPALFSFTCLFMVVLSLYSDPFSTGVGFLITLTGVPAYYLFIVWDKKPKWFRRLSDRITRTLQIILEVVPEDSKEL
T1 sequence (Q794F9 whole entry partner): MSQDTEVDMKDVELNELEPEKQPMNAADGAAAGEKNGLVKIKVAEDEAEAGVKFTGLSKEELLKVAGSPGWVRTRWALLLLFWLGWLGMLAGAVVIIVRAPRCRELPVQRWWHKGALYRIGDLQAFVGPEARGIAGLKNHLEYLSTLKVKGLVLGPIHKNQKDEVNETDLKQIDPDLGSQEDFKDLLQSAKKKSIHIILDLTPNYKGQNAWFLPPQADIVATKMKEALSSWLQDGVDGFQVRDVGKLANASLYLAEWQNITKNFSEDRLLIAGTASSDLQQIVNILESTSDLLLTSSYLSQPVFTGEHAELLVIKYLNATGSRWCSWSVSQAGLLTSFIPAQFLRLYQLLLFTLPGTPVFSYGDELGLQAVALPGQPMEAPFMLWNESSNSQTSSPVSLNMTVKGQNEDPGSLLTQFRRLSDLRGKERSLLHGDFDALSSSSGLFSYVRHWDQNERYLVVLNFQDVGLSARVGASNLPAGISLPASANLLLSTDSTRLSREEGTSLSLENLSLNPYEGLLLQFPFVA
Procedure, shortened: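 Rat primary microglia were taken from 14–21-day mixed glial cultures of 1–2-day pup brains by shaking at 200 rpm for 2 h at 37 °C. Cells were plated at 50,000/well on poly-D-Lys and switched after 24 h to serum-free, phenol red-free DMEM with 2 mM glutamine and 0.2 mM cystine. Test compound (8 concentrations, 10 pM–100 μM, 0.1% DMSO final, duplicate or triplicate) was added 15 min before 1 μg/ml LPS for 24 h. Extracellular glutamate was read by enzyme-coupled Amplex UltraRed fluorescence against a glutamate standard curve, with cell-free counter-screens.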

[2] = molecular target: T1, System xC^- cystine/glutamate antiporter (SXC); test: [14C]-cystine uptake by LPS-activated primary microglia; format: cell-based
Procedure, shortened: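 Microglia were exposed for 24 h to HBSS or LPS (in HBSS) in DMEM with 0.2 mM cystine. An aliquot of that medium was checked for glutamate release to confirm activation. Medium was then replaced and uptake was measured over 15 min in EBSS with [¹⁴C]-cystine tracer (45 μCi/μmol, 10 μM), with LPS ± test compound. Specific uptake was obtained by subtracting a background control. Values average at least four determinations.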

[3] = system: ferroptosis; settings: read-out: EC50 for induction of ferroptosis; cited from earlier work
[4] = molecular target: T1, System xC^- cystine/glutamate antiporter (SXC); settings: 1 mM; used for background control; stated as known, no reference given; cited from earlier work
[5] = system: rat primary microglia; format: cell-based; settings: 24 h treatment; Pam3CSK4 10 µg/ml, poly I:C 50 µg/ml, Tat 1 µM, LPS 1 µg/ml
Procedure, shortened: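 Primary microglia were isolated from neonatal rat mixed glial cultures by shaking and kept in serum-free, phenol red-free DMEM with 2 mM glutamine and 0.2 mM cystine. Cells were stimulated for 24 h with the activator. Extracellular glutamate was quantified by enzyme-coupled Amplex UltraRed fluorescence against a standard curve, linear over 0.5–64 μM glutamate.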

| Molecule | Inhibition of LPS-induced glutamate release (result in words) [1] | Inhibition of cystine uptake (result in words) [2] | further results |
| --- | --- | --- | --- |
| CC(C)Oc1ccccc1-n1c(CN2CCN(C(=O)COc3ccc(Cl)cc3)CC2)nc2ccccc2c1=O [13MEW76] | did not affect inhibitory activity |  |  |
| CCOc1ccccc1-n1c(C(C)N2CCN(C(=O)COc3ccccc3)CC2)nc2ccccc2c1=O (stereo not shown) [35MEW13] | abolished inhibitory activity |  |  |
| CCOc1ccccc1-n1c(C(C)N2CCN(C(C)=O)CC2)nc2ccccc2c1=O (stereo not shown) [Erastin A8] | abolished inhibitory activity; also recorded: inactive | inactive |  |
| N[C@@H](C(=O)O)c1ccc(C(=O)O)cc1 [R-4CPG] | failed to inhibit | failed to inhibit | Inhibition of LPS-induced glutamate release (result in words) ([1]; listed as (R)-4-CPG): did not inhibit; Inhibition of cystine uptake (result in words) ([2]; listed as (R)-4-CPG): did not inhibit |
| N[C@H](C(=O)O)c1ccc(C(=O)O)cc1 [S-4CPG, (S)-4-carboxyphenyl glycine] | blocked | blocked |  |
| CCOc1ccccc1-n1c(C(C)N2CCN(C(=O)COc3ccc(Cl)cc3)CC2)nc2ccccc2c1=O (stereo not shown) [erastin] | blocked | blocked | EC50 [3]: 1200 nM; EC50 [1]: 130 ± 40 nM |
| O=C(O)c1cc(/N=N/c2ccc(S(=O)(=O)Nc3ccccn3)cc2)ccc1O [sulfasalazine] | blocked | blocked | Inhibition of SXC activity (result in words) [4]: completely inhibit |
| polyinosinic: polycytidylic acid [poly I:C] |  |  | Induction of glutamate release (result in words) [5]: Significant glutamate release |
| HIV-1 Tat1–86 protein: HIV-1 Tat1–86 protein obtained from Diatheva, microglia activator (protein, UniProt P04608 1-86, looked up) Protein Tat: MEPVDPRLEPWKHPGSQPKTACTNCYCKKCCFHCQVCFITKALGISYGRKKRRQRRRAHQNSQTHQASLSKQPTSQPRGDPTGPKE |  |  | Induction of glutamate release (result in words) [5]: Significant glutamate release |
